Rows were chosen to be rich in hits. Some 3.2% of all compounds tested hit in one or more screens of this group.
S100A4 inh HTS – blocks human S100A4 binding to myosin IIA peptide | S100A4/TAMRA-MyoIIA peptide fluorescence polarization | AID 652163 | 360,000 tested, 0.14% active | P26447 | inhibition, % at 10.7 µM;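 active = mean inhibition of at least 70% across replicates, with every replicate also reaching that level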
Target sequence (P26447 whole entry, looked up): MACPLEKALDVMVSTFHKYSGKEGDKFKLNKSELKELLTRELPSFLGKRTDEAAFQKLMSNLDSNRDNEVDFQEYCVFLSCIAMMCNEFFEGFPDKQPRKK
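Assay system: human S100A4 monomer with TAMRA-labelled myosin IIA peptide / Buffer or medium: Calcium-containing HEPES buffer, pH 7.2 / Reagent: TAMRA-labelled myosin IIA heavy-chain peptide probe, 5 nM / Compound: one dose per compound / Timing: polarization read 5 min after assay mix addition, stable 5–60 min / Benchmarks: neutral control DMSO, positive control TFP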
PfHsp90 set2 – inhibits growth of yeast expressing Plasmodium falciparum Hsp90 | AID 504621 | 310,000 tested, 0.32% active | inhibition, % at 9.4 µM | S. cerevisiae expressing PfHsp90, BacTiter-Glo ATP, 48 h; yeast lacking PDR1 and PDR3 efflux regulators;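 active = every replicate shows inhibition above about 80%, whatever the replicate mean, limit read from the data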;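 also: 0% = DMSO neutral controls and 100% = 20 µM radicicol positive controls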
MLL AF4-AF9 inh – blocks AF4 peptide binding to human AF9; P42568; AlphaScreen, biotin-AF4 peptide binding to FLAG-AF9; inhibition, % at 10 µM; 350,000 tested, 0.47% active; AID 651704;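 active = every replicate reaching a set inhibition limit, whatever the replicate mean, cut at about 25% in these data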;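 also: 0% = plate neutral control median and 100% = total signal loss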
Cneo AK release – Cryptococcus neoformans lysis via adenylate kinase release; lysis activity, % at 15 µM; C. neoformans lysis, adenylate kinase release luminescence, 4 h; normalised: neutral wells 0, clomiphene wells 100; 360,000 tested, 0.2% active;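 active = mean lysis activity across replicates of at least 80%, whatever share of replicates individually reach that level; inactive = mean lysis activity below 80%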
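Test system: log-phase Cryptococcus neoformans yeast cells; Quantity: yeast cell density of 5 × 10^6 cells/mL; Buffer or medium: YPD; Doses: single compound concentration per well; Timing: 4 h at 37 °C static, read 1 h later; Measured by: AK luminescence; Read-out basis: lysis from increased AK signal; Control set: Clomiphene as positive control.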
DENV2 CPE – DENV2-induced cell death inhibition; CPE inhibition, % at 9.99 µM; 350,000 tested, 1.7% active; DENV2-infected cells, cytopathic effect rescue, plate reader; AID 651640; in the data active = CPE inhibition above about 20%, passing the limit was not always enough; tested in BHK-21 cells;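 also: 0% = median of neutral control wells and 100% = median of positive control wells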
rRNA inh HTS – inhibitors of bacterial rRNA selective over humanized ribosomes; E. coli WT GFP vs humanized-ribosome RFP mutants, fluorescence, 24 h; stronger effect = lower value; DMSO median 0, no signal -100; GFP signal change (wild-type ribosome), % (concentration not given with the values); 350,000 tested, 1.6% active;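 active = significant combined selectivity score with lowered wild-type GFP, culture density cut under 30%, mutant RFP and density less affected; inactive = any of these conditions unmet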
An asterisk follows results filed as active; . = no result given.

SMILES	S100A4 inh HTS	PfHsp90 set2	MLL AF4-AF9 inh	Cneo AK release	DENV2 CPE	rRNA inh HTS
CCOc1cccc(-c2c(C(=O)N/N=C/c3cccnc3)nnn2-c2nonc2N)c1	4	-16	-2	2	-1	-2
OCCN1CCN(CC/C=C2/c3ccccc3Sc3ccc(C(F)(F)F)cc32)CC1	-13	-9	27*	5	17	-59
C[C@@H]1CN([C@H](C)CO)C(=O)c2cc(NC(=O)c3ccccc3)ccc2O[C@@H](C)CCCCO[C@@H]1CN(C)C(=O)c1ccccc1	.	.	-16	.	.	-3
CCCNC(=O)N1CC2(C1)[C@H](c1ccccc1)[C@@H](CO)N2CC1CCOCC1	6	.	-1	.	24*	0
CCOc1ccccc1NC(=O)c1cccc(NC(=O)C(C)C)c1	1	15	0	.	2	-10
Cc1noc(C)c1S(=O)(=O)Nc1cccc2c1O[C@@H](CN(C)Cc1ccc3c(c1)OCO3)[C@@H](C)CN([C@@H](C)CO)C2=O	55	.	-3	45	4	1
COc1ccccc1-c1cc2nc(NCCc3ccncc3)ccn2n1	5	.	-2	1	6	-17*
CCOc1ccc(NC(=O)CSc2ncc(-c3ccc(F)cc3)n2Cc2ccco2)cc1	-2	-5	39*	.	-3	11
CCNC(=O)C[C@H]1CC[C@H](NS(=O)(=O)c2ccc(F)cc2)[C@H](CO)O1	3	.	0	1	-7	2
O=C(OCC(=O)N1CCN(C(=O)c2ccco2)CC1)c1cc(-c2ccccc2)nc2ccccc12	.	101*	.	4	.	.
Cc1ccc(SCC(=O)NNC(=O)c2cncc(Br)c2)cc1	1	-22	0	-1	34*	5
CCOC(=O)C1CCN(C2=NC(=O)/C(=C/c3ccccc3OC)S2)CC1	1	17	3	1	3	-24*
C[C@@H]1CN([C@H](C)CO)C(=O)c2cccc(NS(=O)(=O)c3ccccc3)c2O[C@H]1CN(C)C(=O)Nc1ccc2c(c1)OCO2	3	.	-2	3	-8	0
O=C(O)c1ccccc1C(=O)N1CCc2c([nH]c3ccccc23)C1C(F)(F)F (stereo not drawn)	-2	.	-2	-3	-3	-30*
CO[C@H]1CN(C)C(=O)c2cc(C#N)ccc2OC[C@H]2O[C@H](CC[C@H]2OC)CCN(C)C(=O)[C@H]1C	8	.	-1	9	4	3
O=C(C[C@H]1CC[C@@H]2[C@H](COC[C@H](O)CN2Cc2ccc(F)cc2)O1)NCc1ccncn1	11	.	-5	0	27*	2
Cn1ncc2c(O/N=C(\N)c3ccc(C(F)(F)F)cc3)ncnc21	1	-3	2	0	-4	-17*
CN1C(=O)c2cc(NC(=O)c3cccc(F)c3)ccc2OC[C@@H]2O[C@@H](CC(=O)N3CCc4ccccc4C3)CC[C@H]21	7	.	0	-1	5	-11
COCC#Cc1cnc2c(c1)C(=O)N([C@@H](C)CO)C[C@H](C)[C@H](CN(C)Cc1ccc3c(c1)OCO3)O2	-78	.	-2	-4	-4	4
COc1ccc(-c2nc(C)ncc2-c2ccc(Cl)cc2)c(O)c1	-2	-22	0	-2	5	-18
O=S(=O)(c1cccs1)N1CCCCN2[C@H](CO)[C@H](c3ccc(Br)cc3)[C@H]2C1	-16	.	2	1	38*	-2
